Assay results of several laboratories.
Values after ≈ are worked out from the molar mass of the structure shown.
Organism: Bacillus subtilis

Compound | observed | technique | strain | concentration | time | endpoint | result
Cc1c(NN=C(C#N)C2=NC(=O)CS2)c(=O)n(-c2ccccc2)n1C | microbial killing | broth dilution |  |  |  | MBC | 2 µg/mL (≈ 5.64 µM)
CC1C(=NOCc2cc(-c3ccc(Cl)cc3)no2)CC(c2ccccc2)OC1c1ccccc1 (stereo not shown) | microbial growth | broth dilution | MTCC121 |  | 24 h | MIC | 12.5 µg/mL (≈ 26.4 µM)
CCCCCCCCCCCCCCCC(=O)CP(=O)(O)O | microbial growth |  | ATCC23857 |  |  | MIC | 25 µg/mL (≈ 74.8 µM)
CC(C)CCCCCCCCCCCCc1cc(O)cc(O)c1 | microbial growth |  |  |  |  | IC50 | 54.6 µM
O=C(CCCCC1CCCCC1)NP(=O)(O)O | microbial growth |  | ATCC23857 |  |  | MIC | > 200 µg/mL
CC(C)CCCCCCCCCCCCCCCc1cc(O)cc(O)c1 | microbial growth |  |  |  |  | IC50 | 14.5 µM
O=C(O)c1cn(C2CC2)c2cc(N3CCNCC3)c(F)cc2c1=O | microbial killing |  |  |  |  | MBC | 0.019 µg/mL (≈ 0.0573 µM)
CCCCCCCCCCCCCCCC(=O)NS(=O)(=O)Oc1ccc(OC)cc1 | microbial growth |  | ATCC23857 |  |  | MIC | 3.12 µg/mL (≈ 7.06 µM)
CCC(CCCCCCCCCCc1cc(O)cc(O)c1)C(C)C (stereo not shown) | microbial growth |  |  |  |  | IC50 | 3.44 µM
CCCCCCCCCCCC(=O)NP(=O)(O)O | microbial growth |  | ATCC23857 |  |  | MIC | > 200 µg/mL
CCC1C(=NOCc2cc(-c3ccc(Cl)cc3)no2)CC(c2ccccc2)OC1c1ccccc1 (stereo not shown) | microbial growth | broth dilution | MTCC121 |  | 24 h | MIC | 12.5 µg/mL (≈ 25.7 µM)
CCCCCCCCCCCCCCCc1cc(O)cc(O)c1 | microbial growth |  |  |  |  | IC50 | 26.7 µM
CCCCCCCCCCCC(=O)OC[C@H]1O[C@@H](n2cc(C)c(=O)[nH]c2=O)C[C@@H]1O | microbial killing | broth dilution |  |  |  | MBC | 16 µg/mL (≈ 37.7 µM)
CC1(C)S[C@@H]2[C@H](NC(=O)[C@H](N)c3ccccc3)C(=O)N2[C@H]1C(=O)O | microbial growth | well diffusion | ATCC6633 | 60000 µg/mL |  | inhibition zone | 31 mm
CCCCCCCCCCCC(=O)OC[C@H]1O[C@@H](n2cc(C)c(=O)[nH]c2=O)C[C@@H]1OC(=O)c1ccc(C(C)(C)C)cc1 | microbial killing | broth dilution |  |  |  | MBC | 16 µg/mL (≈ 27.4 µM)
CCCCCCCC/C=C\CCCCCCCC(=O)C(F)(F)P(=O)(O)O | microbial growth |  | ATCC23857 |  |  | MIC | > 200 µg/mL
